We go through 14 compounds from ChEMBL document CHEMBL1287740, “Synthesis and bio-evaluation of alkylaminoaryl phenyl cyclopropyl methanones as antitubercular and antimalarial agents” (Bioorg Med Chem, 2010).

Molecules are shown by their SMILES. Values after ≈ are worked out from the molar mass of the structure shown. Active and inactive are the calls of the source. The calls are words filed in the database; no cut-off is given here.

A short description of data set [1]: Selectivity index, ratio of CC50 for african green monkey (Cercopithecus aethiops) Vero cells to IC50 for Plasmodium falciparum 3D7. The format is functional. The method, boiled down:
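Ratio of Vero CC50 (resazurin fluorescence after 72 h exposure) to P. falciparum 3D7 IC50 (radiolabelled hypoxanthine uptake; 24 h compound exposure, then 48 h with label).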

The subject of data set [2] is Plasmodium falciparum. Put plainly: Antimalarial activity against Plasmodium falciparum 3D7 assessed as radiolabeled hypoxanthine uptake after 48 hrs by scintillation counting. The format is functional, organism-based. To be noted: 3D7, 48 h. The method, boiled down:
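Chloroquine-sensitive P. falciparum 3D7 asynchronous culture at 0.5% parasitaemia and 1.5% hematocrit, exposed to compounds for 24 h at 37 °C in CO2. Radiolabelled hypoxanthine (0.5 µCi/well) then added and incubation continued 48 h. Cells harvested onto filter paper, and radioactivity counted by scintillation β-counter. IC50 derived from hypoxanthine uptake.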

The nature of data set [3]: Cytotoxicity against african green monkey Vero cells after 72 hrs. It is filed as cell-based. To be noted: chlorocebus sabaeus. The method, boiled down:
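Vero (C1008 monkey kidney) cells grown in MEM + 15% FBS, 5% CO2, 37 °C. Trypsinized cells at 1 × 10^5 cells/ml seeded and allowed to adhere overnight, then exposed to serial compound dilutions for 72 h. Resazurin added and fluorescence read after 4 h.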

Data set [4] relates to Mycobacterium tuberculosis. Description: Antimicrobial activity against Mycobacterium tuberculosis H37Rv after 30 days by agar microdilution method. The format is functional. The method, boiled down: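 Twofold dilutions of compound in DMSO incorporated into Middlebrook 7H10 medium with OADC supplement in slanted tubes, preincubated 37 °C for 24 h, then streaked with H37Rv harvested from L-J medium into 0.85% saline with 0.05% Tween-80 (5 × 10^5 bacilli per tube). Incubated at 37 °C; MIC = lowest concentration giving complete inhibition of colonies versus drug-free control.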

Data set [5] has as its system Plasmodium falciparum. Description: Antimalarial activity against Plasmodium falciparum 3D7 assessed as maturation of schizonts after 24 to 32 hrs by microdilution method. The format is functional. The method, boiled down:
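P. falciparum 3D7 (chloroquine sensitive); twofold serial dilutions in complete RPMI 1640 from 10 mg/ml DMSO stocks, parasitized RBCs added (final hematocrit 3–4%, 1.0–2.0% parasitaemia, >95% rings). Incubated 24–32 h at 37 °C with 5% CO2. Thin smears stained with 15% Giemsa; schizont maturation scored against controls to give MIC.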
On the technique in general: Broth dilution looks for growth in wells or tubes with falling amounts of substance.

Data set [6] deals with Mycolicibacterium aurum. Description: Inhibition of type II fatty acid biosynthesis pathway in Mycobacterium aurum at 50 uM after 12 hrs by lacZ reporter assay relative to untreated control. It is filed as functional. The method, boiled down:
(§1)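 Recombinant M. aurum lacZ reporter strains (kasA promoter or hsp60 promoter) grown in Sauton's medium with kanamycin at 37 °C to 0.5 OD600, diluted to 0.04–0.05 OD, equilibrated 2 h, then treated 12 h at 37 °C (10, 25, 50, 75 µM). Cells sonicated in PBS pH 7.2 and protein normalized by Bradford. β-gal measured with ONPG (4 mg/ml), 30 min at 37 °C, stopped with Na2CO3, OD 410 nm. Triplicates, relative to untreated control.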
A general note: A reporter such as luciferase makes a cellular process visible.

In data set [7] the test system is Mycolicibacterium aurum. Put plainly: Inhibition of type II fatty acid biosynthesis pathway in Mycobacterium aurum at 25 uM after 12 hrs by lacZ reporter assay relative to untreated control. The format is functional. The method, boiled down: as §1

With `O=C(/C=C/c1ccc(Cl)cc1)c1ccc(NCc2ccco2)cc1`, in data set [1], the “Ratio CC50/IC50” value is 531.62. Also, the IC50 – broadly, the concentration needed to halve the response being measured – in the data set with Plasmodium falciparum [2] is 0.76 mg/L (≈ 2.25 µM). Besides, in data set [3], it took 404 mg/L (≈ 1200 µM) to reach half-maximal cytotoxicity (CC50 at 72 h). Moreover, the MIC (in general, the lowest concentration that inhibits growth of the organism) in data set [4] worked out at 12.5 mg/L (≈ 37 µM); in the data set with Plasmodium falciparum [5] it was 10 mg/L (≈ 29.6 µM).
With `CCCCCCCNc1ccc(C(=O)C2CC2c2ccc(OC)c(OC)c2)cc1` (configuration not stated), the “Ratio CC50/IC50” value in data set [1] is listed as 121.67. In the data set with Plasmodium falciparum [2], the IC50 came out at 2.24 mg/L (≈ 5.66 µM). For the same compound, in data set [3], the midpoint of cytotoxicity, the CC50 at 72 h, lay at 273 mg/L (≈ 689 µM). In addition, the MIC in data set [4] is above 12.5 mg/L; with Plasmodium falciparum [5], 10 mg/L (≈ 25.3 µM).
For `CCCCCCCNc1ccc(C(=O)C2CC2c2ccc(Cl)cc2)cc1` (configuration not stated), in data set [1], the “Ratio CC50/IC50” value was 4975. Besides, the IC50 in the data set with Plasmodium falciparum [2] was 0.08 mg/L (≈ 0.216 µM). Besides, in data set [3], it took 398 mg/L (≈ 1080 µM) to reach half-maximal cytotoxicity (CC50 at 72 h). For the same compound, the MIC in data set [4] is above 12.5 mg/L; with Plasmodium falciparum [5], 0.3 mg/L (≈ 0.811 µM). Further, the inhibition result with Mycolicibacterium aurum [6] and with Mycolicibacterium aurum [7] was “inactive” each time.
With `O=C(c1ccc(NCCn2cnc3ccccc32)cc1)C1CC1c1ccc(Cl)cc1` (configuration not stated), the “Ratio CC50/IC50” value in data set [1] amounted to 385.45. Moreover, the half-inhibitory concentration (IC50) in the data set with Plasmodium falciparum [2] is 0.74 mg/L (≈ 1.78 µM). Besides, in data set [3], the CC50 (commonly the concentration that lowers cell viability or growth by half) at 72 h worked out at 285 mg/L (≈ 686 µM). Further, the values for the MIC (in data set [4]; with Plasmodium falciparum [5]) were 12.5 mg/L (≈ 30.1 µM) and 2 mg/L (≈ 4.81 µM), respectively. In addition, the inhibition (as a rule, the change of the read-out against control, counted positive when it falls) at 50 µM with Mycolicibacterium aurum [6] was found to be 16.9%. The compound also gave an inhibition at 25 µM with Mycolicibacterium aurum [7] of 1.03%.
With `O=C(c1ccc(N2CCCC2)cc1)C1CC1c1ccc(Cl)cc1` (configuration not stated), in data set [1], the “Ratio CC50/IC50” value amounted to 44.26. Besides, the IC50 in the data set on Plasmodium falciparum [2] worked out at 9.75 mg/L (≈ 29.9 µM). Besides, in data set [3], the midpoint of cytotoxicity, the CC50 at 72 h, lay at 431 mg/L (≈ 1320 µM). The MIC was 12.5 mg/L (≈ 38.4 µM) in data set [4] and above 50 mg/L in the data set with Plasmodium falciparum [5].
Consider `O=C(c1ccc(NCCO)cc1)C1CC1c1ccc(Cl)cc1` (configuration not stated), for which the “Ratio CC50/IC50” value in data set [1] worked out at 508.33. The IC50 with Plasmodium falciparum [2] is 0.6 mg/L (≈ 1.9 µM). Further, in data set [3], the CC50 at 72 h was 305 mg/L (≈ 966 µM). For the same compound, the MIC was above 12.5 mg/L in data set [4] and 2 mg/L (≈ 6.33 µM) in the data set on Plasmodium falciparum [5].
As for `O=C(c1ccc(NC2CCCCC2)cc1)C1CC1c1ccc(Cl)cc1` (configuration not stated), in data set [1], the “Ratio CC50/IC50” value turned out to be 261.57. The IC50 in the data set on Plasmodium falciparum [2] came out at 0.75 mg/L (≈ 2.12 µM). For the same compound, in data set [3], it took 196 mg/L (≈ 554 µM) to reach half-maximal cytotoxicity (CC50 at 72 h). The MIC is above 12.5 mg/L in data set [4] and 10 mg/L (≈ 28.3 µM) with Plasmodium falciparum [5]. Also, the inhibition result in the data set on Mycolicibacterium aurum [6] and in the data set with Mycolicibacterium aurum [7] was “inactive” each time.
Regarding `CCN(CC)CCCC(C)Nc1ccnc2cc(Cl)ccc12` (configuration not stated) [CHLOROQUINE], in the data set on Plasmodium falciparum [5], the MIC was determined as 0.05 mg/L (≈ 0.156 µM).
For `O=C(c1ccc(NCCn2ccnc2)cc1)C1CC1c1ccc(Cl)cc1` (configuration not stated), the “Ratio CC50/IC50” value in data set [1] was determined as 6948.57. Moreover, the IC50 in the data set on Plasmodium falciparum [2] was 0.035 mg/L (≈ 0.0957 µM). Moreover, the CC50 at 72 h in data set [3] came to 243 mg/L (≈ 665 µM). Further, the MIC in data set [4] was 6.25 mg/L (≈ 17.1 µM); in the data set on Plasmodium falciparum [5], 0.062 mg/L (≈ 0.169 µM). The compound also yielded an inhibition at 50 µM in the data set on Mycolicibacterium aurum [6] of 50.2%. Also, at 25 µM the inhibition in the data set on Mycolicibacterium aurum [7] was 48.6%.
For `O=C(c1ccc(N2CCCCC2)cc1)C1CC1c1ccc(Cl)cc1` (configuration not stated), the “Ratio CC50/IC50” value in data set [1] was 46.99. In addition, the IC50 with Plasmodium falciparum [2] stood at 6.05 mg/L (≈ 17.8 µM). The compound further gave a CC50 at 72 h in data set [3] of 284 mg/L (≈ 836 µM). The MIC in data set [4] was above 12.5 mg/L; in the data set on Plasmodium falciparum [5], 10 mg/L (≈ 29.4 µM).
Regarding `O=C(c1ccc(N2CCOCC2)cc1)C1CC1c1ccc(Cl)cc1` (configuration not stated), the “Ratio CC50/IC50” value in data set [1] is 149.92. Moreover, the IC50 with Plasmodium falciparum [2] was determined as 3.02 mg/L (≈ 8.83 µM). Further, in data set [3], the CC50 at 72 h was found to be 453 mg/L (≈ 1320 µM). In addition, the MIC was above 12.5 mg/L in data set [4] and 10 mg/L (≈ 29.3 µM) in the data set with Plasmodium falciparum [5]. This compound registered an inhibition at 50 µM with Mycolicibacterium aurum [6] of 3.81%. This compound also came in with an inhibition at 25 µM in the data set on Mycolicibacterium aurum [7] of 29.8%.
With `CCCCNc1ccc(C(=O)C2CC2c2ccc(Cl)cc2)cc1` (configuration not stated), the “Ratio CC50/IC50” value in data set [1] is 958.69. Also, in the data set with Plasmodium falciparum [2], the IC50 was found to be 0.33 mg/L (≈ 1.01 µM). For the same compound, the CC50 at 72 h in data set [3] stood at 316 mg/L (≈ 965 µM). For the same compound, the MIC in data set [4] is 12.5 mg/L (≈ 38.1 µM); in the data set on Plasmodium falciparum [5] it was 0.6 mg/L (≈ 1.83 µM). Also, at 50 µM the inhibition with Mycolicibacterium aurum [6] was 60.9%. This compound showed an inhibition at 25 µM in the data set on Mycolicibacterium aurum [7] of 39.5%.
On to `O=C(c1ccc(NCc2ccco2)cc1)C1CC1c1ccc(Cl)cc1` (configuration not stated), for which, in data set [1], the “Ratio CC50/IC50” value is reported as 149.64. In addition, in the data set with Plasmodium falciparum [2], the IC50 was determined as 1.71 mg/L (≈ 4.86 µM). In data set [3], this compound showed a CC50 at 72 h of 256 mg/L (≈ 727 µM). In addition, the minimum inhibitory concentration (MIC) in data set [4] amounted to 3.12 mg/L (≈ 8.87 µM); in the data set on Plasmodium falciparum [5], 10 mg/L (≈ 28.4 µM). In the data set with Mycolicibacterium aurum [6], this compound registered an inhibition at 50 µM of 27.4%. The same compound came in with an inhibition at 25 µM in the data set with Mycolicibacterium aurum [7] of 16.5%.
For `CCCCCCCCCCCCNc1ccc(C(=O)C2CC2c2ccc(Cl)cc2)cc1` (configuration not stated), the “Ratio CC50/IC50” value in data set [1] is reported as 37.08. Moreover, the IC50 in the data set on Plasmodium falciparum [2] is 10.4 mg/L (≈ 23.6 µM). The same compound displayed a CC50 at 72 h in data set [3] of 386 mg/L (≈ 876 µM). Also, the MIC result in data set [4] is “Insoluble”; with Plasmodium falciparum [5], above 50 mg/L. In addition, the inhibition at 50 µM with Mycolicibacterium aurum [6] came to 32.7%. For the same compound, at 25 µM the inhibition in the data set with Mycolicibacterium aurum [7] was 27%.
